Measurements taken from ChEMBL document CHEMBL3525963, “Tissue distribution and elimination of [14C]apixaban in rats” (Drug Metab Dispos, 2011).

What was measured:
Design in all cases: dose 5 mg/kg, dosed compound name [14C]-apixaban, route oral
Conditions in all cases: in vivo
Harderian gland [1] = experiment: Biodistribution in male Sprague-Dawley rat harderian gland at 5 mg/kg, po administered as single dose measured after 8 hrs; format: ADME, organism-based
In short: (§1)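 [¹⁴C]Apixaban given by oral gavage at 5 mg/kg (100 μCi/kg) in 0.5% Tween 80 in Labrafil (1.0 mg/mL dosing solution) to rats fasted overnight through 4 h post-dose. One rat per time point; carcass frozen in hexane/dry ice. Quantitative whole-body autoradiography used 40 µm sagittal sections and a phosphor imaging plate calibrated with [¹⁴C]glucose standards (0.001–6.5 μCi/g). Read-out in µg eq apixaban/g; LLOQ 0.037 μg eq/g.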

Brain [2] = experiment: Biodistribution in female Sprague-Dawley rat brain at 5 mg/kg, po administered as single dose measured after 72 hrs; format: ADME, organism-based
In short: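 [14C]Apixaban (1.0 mg/mL, 20 μCi/mL in 0.5% Tween 80 in Labrafil) given as a single oral gavage of 5 mg/kg (100 μCi/kg) to fasted female SD rats, one rat per time point. Carcasses were frozen in hexane/dry ice and cut into 40 µm sagittal sections for QWBA against [14C]glucose standards. Brain radioactivity is reported as µg eq/g, with LLOQ 0.037 µg eq/g.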

Pancreas [3] = experiment: Biodistribution in female Sprague-Dawley rat pancreas at 5 mg/kg, po administered as single dose measured after 24 hrs; format: ADME, organism-based
In short: (§2)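 Quantitative whole-body autoradiography was run after a single 5 mg/kg (100 μCi/kg) oral gavage to fasted female or pregnant SD rats, one rat per time point. Carcasses were frozen in hexane/dry ice, and 40 µm sagittal sections were dried at −20°C for at least 48 h. Sections were exposed to a phosphor plate alongside [14C]glucose standards (0.001–6.5 µCi/g). Results are µg eq/g, with LLOQ 0.037 µg eq/g.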

Spleen [4] = experiment: Biodistribution in female Sprague-Dawley rat spleen at 5 mg/kg, po administered as single dose measured after 8 hrs; format: ADME, organism-based; in short: as §1
Harderian gland [5] = experiment: Biodistribution in female Sprague-Dawley rat harderian gland at 5 mg/kg, po administered as single dose measured after 8 hrs; format: ADME, organism-based; in short: as §1
Brain [6] = experiment: Biodistribution in male Sprague-Dawley rat brain at 5 mg/kg, po administered as single dose measured after 72 hrs; format: ADME, organism-based
Rattus norvegicus [7] = experiment: Biodistribution in male Sprague-Dawley rat brown fat at 5 mg/kg, po administered as single dose measured after 72 hrs; format: ADME, organism-based, Brown adipose tissue
In short: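 Fasted male SD rats (225-252 g) each received one oral gavage dose of [14C]apixaban, 5 mg/kg (100 μCi/kg), in 0.5% Tween 80/Labrafil vehicle. One rat was killed per time point, from 0.5 to 168 h. Frozen carcasses were cut into 40 µm sagittal whole-body sections and read by QWBA phosphor imaging against [14C]glucose calibrants. Results are in µg apixaban eq/g; BLQ <0.037 µg eq/g.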

Rattus norvegicus [8] = experiment: Biodistribution in male Sprague-Dawley rat salivary gland at 5 mg/kg, po administered as single dose measured after 1 hr; format: ADME, organism-based
Thymus [9] = experiment: Biodistribution in male Sprague-Dawley rat thymus at 5 mg/kg, po administered as single dose measured after 1 hr; format: ADME, organism-based
Blood [10] = experiment: Biodistribution in male Sprague-Dawley rat blood at 5 mg/kg, po administered as single dose measured after 8 hrs; format: ADME, organism-based; in short: as §1
Spleen [11] = experiment: Biodistribution in pregnant Sprague-Dawley rat spleen at 5 mg/kg, po administered as single dose measured after 8 hrs; format: ADME, organism-based
Rattus norvegicus [12] = experiment: Biodistribution in fetal blood of pregnant Sprague-Dawley rat at 5 mg/kg, po administered as single dose measured after 8 hrs; format: ADME, organism-based
In short: (§3)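 Pregnant rats, 270-319 g and fasted overnight, received [14C]apixaban by oral gavage at 100 μCi/kg in 0.5% Tween 80/Labrafil. One dam per time point was euthanized and frozen in hexane/dry ice. Fetal tissue radioactivity was measured by QWBA on 40 µm sagittal sections calibrated with [14C]glucose standards. Values are in µg eq/g, with LLOQ 0.037 μg eq/g.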

Muscle tissue [13] = experiment: Biodistribution in pregnant Sprague-Dawley rat muscle at 5 mg/kg, po administered as single dose measured after 48 hrs; format: ADME, organism-based
In short: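 Pregnant SD rats (270-319 g) were fasted overnight and given one oral gavage of 5 mg/kg (100 μCi/kg) in 0.5% Tween 80 in Labrafil. One rat was euthanized per time point (0.5, 1, 4, 8, 24, 48 h) and the carcass frozen. 40 µm sagittal sections were phosphor-imaged against [14C]glucose standards and results reported as µg eq/g; LLOQ 0.037 µg eq/g.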

Blood [14] = experiment: Cmax in male Sprague-Dawley rat blood at 5 mg/kg, po administered as single dose; format: ADME, organism-based
In short: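 Fasted male, female or pregnant SD rats received a single oral gavage of 5 mg/kg (100 μCi/kg) in 0.5% Tween 80/Labrafil. One rat was killed per time point, up to 168 h (48 h for pregnant). Blood was collected into K3EDTA. Blood radioactivity came from autoradiogram or LSC data, and Cmax was taken from the concentration-time profile.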

Harderian gland [15] = experiment: Biodistribution in female Sprague-Dawley rat harderian gland at 5 mg/kg, po administered as single dose measured after 72 hrs; format: ADME, organism-based; in short: as §2
Blood [16] = experiment: Biodistribution in female Sprague-Dawley rat blood at 5 mg/kg, po administered as single dose measured after 4 hrs; format: ADME, organism-based; in short: as §1
Rattus norvegicus [17] = experiment: Biodistribution in pregnant Sprague-Dawley rat placenta at 5 mg/kg, po administered as single dose measured after 4 hrs; format: ADME, organism-based
Brain [18] = experiment: Biodistribution in pregnant Sprague-Dawley rat brain at 5 mg/kg, po administered as single dose measured after 0.5 hrs; format: ADME, organism-based
Muscle tissue [19] = experiment: Biodistribution in pregnant Sprague-Dawley rat muscle at 5 mg/kg, po administered as single dose measured after 0.5 hrs; format: ADME, organism-based
Thymus [20] = experiment: Biodistribution in pregnant Sprague-Dawley rat thymus at 5 mg/kg, po administered as single dose measured after 0.5 hrs; format: ADME, organism-based
Rattus norvegicus [21] = experiment: Biodistribution in fetal liver of pregnant Sprague-Dawley rat at 5 mg/kg, po administered as single dose measured after 0.5 hrs; format: ADME, organism-based; in short: as §3
Pancreas [22] = experiment: Biodistribution in pregnant Sprague-Dawley rat pancreas at 5 mg/kg, po administered as single dose measured after 1 hr; format: ADME, organism-based
Rattus norvegicus [23] = experiment: Biodistribution in pregnant Sprague-Dawley rat salivary gland at 5 mg/kg, po administered as single dose measured after 1 hr; format: ADME, organism-based
Spleen [24] = experiment: Biodistribution in pregnant Sprague-Dawley rat spleen at 5 mg/kg, po administered as single dose measured after 1 hr; format: ADME, organism-based
Thymus [25] = experiment: Biodistribution in pregnant Sprague-Dawley rat thymus at 5 mg/kg, po administered as single dose measured after 1 hr; format: ADME, organism-based
Rattus norvegicus [26] = experiment: Biodistribution in pregnant Sprague-Dawley rat placenta at 5 mg/kg, po administered as single dose measured after 1 hr; format: ADME, organism-based
Rattus norvegicus [27] = experiment: Biodistribution in fetal brain of pregnant Sprague-Dawley rat at 5 mg/kg, po administered as single dose measured after 1 hr; format: ADME, organism-based
In short: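 Pregnant SD rats received a single oral gavage of [14C]apixaban at 5 mg/kg (100 μCi/kg; 1.0 mg/mL, 20 μCi/mL in 0.5% Tween 80/Labrafil) after fasting, one dam per time point. Frozen carcasses were cut into 40 µm sagittal sections and read by phosphor-imaging QWBA against [14C]glucose standards. Fetal tissue radioactivity is reported as µg eq/g, with LLOQ 0.037 µg eq/g.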

COc1ccc(-n2nc(C(N)=O)c3c2C(=O)N(c2ccc(N4CCCC[14C]4=O)cc2)CC3)cc1
Radiolabel recovery (Harderian gland [1]): 0.12 ugequiv/g
Radiolabel recovery (Brain [2]): < 0.037 ugequiv/g
Radiolabel recovery (Pancreas [3]): Not detected assumed BLQ
Radiolabel recovery (Spleen [4]): 0.13 ugequiv/g
Radiolabel recovery (Harderian gland [5]): 0.22 ugequiv/g
Radiolabel recovery (Brain [6]): < 0.037 ugequiv/g
Radiolabel recovery (Rattus norvegicus [7]): Not sampled as not visualised in autoradiograph
Radiolabel recovery (Rattus norvegicus [8]): 0.72 ugequiv/g
Radiolabel recovery (Thymus [9]): 0.46 ugequiv/g
Radiolabel recovery (Blood [10]): 0.08 ugequiv/g
Radiolabel recovery (Spleen [11]): 0.05 ugequiv/g
Radiolabel recovery (Rattus norvegicus [12]): 0.07 ugequiv/g
Radiolabel recovery (Muscle tissue [13]): Not detected assumed BLQ
Cmax (Blood [14]): 1180 ngequiv/g
Radiolabel recovery (Harderian gland [15]): Not detected assumed BLQ
Radiolabel recovery (Blood [16]): 0.35 ugequiv/g
Radiolabel recovery (Rattus norvegicus [17]): 1.06 ugequiv/g
Radiolabel recovery (Brain [18]): 0.05 ugequiv/g
Radiolabel recovery (Muscle tissue [19]): 0.37 ugequiv/g
Radiolabel recovery (Thymus [20]): 0.38 ugequiv/g
Radiolabel recovery (Rattus norvegicus [21]): 0.16 ugequiv/g
Radiolabel recovery (Pancreas [22]): 0.75 ugequiv/g
Radiolabel recovery (Rattus norvegicus [23]): 0.95 ugequiv/g
Radiolabel recovery (Spleen [24]): 0.51 ugequiv/g
Radiolabel recovery (Thymus [25]): 0.58 ugequiv/g
Radiolabel recovery (Rattus norvegicus [26]): 0.74 ugequiv/g
Radiolabel recovery (Rattus norvegicus [27]): 0.05 ugequiv/g
